According to PubChem BioAssay AID602194 (The Scripps Research Institute Molecular Screening Center, 2012):
Screen size: about 2,400 compounds; about 140 (5.8%) were called active.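 How the source made its calls: active means mean activation across replicates exceeds the hit threshold derived in the earlier primary screen (cut at about 18% in these data); inactive means the rest.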 Only a sample is shown.

What follows are compounds tested against Mu-type opioid receptor (Homo sapiens) + Delta-type opioid receptor (Homo sapiens) (UniProt P35372+P41143) (assay: agonists of MOR-DOR heterodimerization, counter-screen for MC4R biased agonist project, cell-based, luminescence (AID 602194;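 further: 100% = deltorphin B at 0.9 µM final and 0% = DMSO alone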)). Details: U2OS PathHunter beta-arrestin, beta-gal luminescence; at 9.2 µM; stronger effect = higher value; percent of deltorphin B response, DMSO zero.
Mu-type opioid receptor (Homo sapiens) + Delta-type opioid receptor (Homo sapiens), sequence (P35372 whole entry, looked up): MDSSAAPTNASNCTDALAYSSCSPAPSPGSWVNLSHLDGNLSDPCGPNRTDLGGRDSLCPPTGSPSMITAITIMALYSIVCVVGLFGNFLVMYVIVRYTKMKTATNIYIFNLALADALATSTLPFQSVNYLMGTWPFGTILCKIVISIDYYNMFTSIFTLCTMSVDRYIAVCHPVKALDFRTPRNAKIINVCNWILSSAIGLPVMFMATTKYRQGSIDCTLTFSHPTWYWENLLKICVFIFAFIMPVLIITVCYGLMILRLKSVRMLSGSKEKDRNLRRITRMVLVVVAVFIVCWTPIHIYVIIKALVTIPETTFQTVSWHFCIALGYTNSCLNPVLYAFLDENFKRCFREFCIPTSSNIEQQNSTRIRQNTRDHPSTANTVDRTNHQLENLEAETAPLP
Mu-type opioid receptor (Homo sapiens) + Delta-type opioid receptor (Homo sapiens), sequence (P41143 whole entry, looked up): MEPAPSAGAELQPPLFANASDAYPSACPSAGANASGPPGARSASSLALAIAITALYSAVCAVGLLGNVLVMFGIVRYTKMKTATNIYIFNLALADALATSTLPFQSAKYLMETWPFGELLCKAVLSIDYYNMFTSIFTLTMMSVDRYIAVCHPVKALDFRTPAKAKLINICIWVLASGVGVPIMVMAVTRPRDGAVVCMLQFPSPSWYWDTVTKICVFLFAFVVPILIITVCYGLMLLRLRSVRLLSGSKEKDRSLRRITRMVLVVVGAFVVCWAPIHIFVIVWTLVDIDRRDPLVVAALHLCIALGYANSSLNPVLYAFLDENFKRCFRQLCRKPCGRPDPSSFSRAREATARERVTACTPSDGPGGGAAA
How it was run: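 Test system: U2OS Mu-Delta cell line / Compound: single dose, 9.2 µM final nominal compound concentration / Schedule: 3 h compound exposure at 37 °C, 1 h room-temperature readout / Technique: luminescence / Measure: mean % activation versus DMSO and Deltorphin B wells / Control set: high Deltorphin B 0.9 µM, low DMSO alone / Replicates: triplicate wells per compound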

| SMILES | activation |
| --- | --- |
| Fc1ccccc1/C=N/Nc1cc(N2CCCCC2)ncn1 | 7.52% (inactive) |
| COC(=O)c1c(C)[nH]c(C(=O)/C=C/c2ccc(Cl)cc2)c1C | 4.27% (inactive) |
| CSc1ccc(S(=O)(=O)NCc2ccc(Cl)cc2)cc1 | 8.41% (inactive) |
| Brc1ccc(-c2csc(N/N=C/c3cccnc3)n2)cc1 | 5.84% (inactive) |
| COC(=O)c1sccc1NC(=O)c1cc(OC)c(OC)c(OC)c1 | 2.04% (inactive) |
| Cc1ccc(-c2csc(NC(=O)Cn3[nH]c(=O)c4ccccc4c3=O)n2)cc1 | 6.76% (inactive) |
| Cc1cccc(NC(=O)Nc2cccc(Oc3c(F)c(F)c(F)c(F)c3F)c2)c1 | 6.53% (inactive) |
| O=C(/C=C/c1c(Cl)cccc1Cl)NCc1ccccc1 | 5.53% (inactive) |
| CC(=O)Nc1cc(-c2ccccc2N(C)C)cn2c(-c3ccc(F)c(Cl)c3)cnc12 | 4.79% (inactive) |
| O=C(c1cc(-c2cccc(O)c2)on1)N1CCc2ccccc2C1 | 11.4% (inactive) |
| COc1c(Cl)cc(C(=O)Nc2ccc(Cl)cn2)cc1Cl | 7.15% (inactive) |
| Cc1ccc(CCC(=O)Nc2ncc(Cc3cc(Cl)ccc3Cl)s2)o1 | 10.6% (inactive) |
| O=C(CCCN1C(=O)/C(=C/c2cccs2)SC1=S)Nc1ccc(O)cc1 | 1.75% (inactive) |
| Clc1ccc(Nc2ncnc3c2nnn3Cc2ccccc2)cc1 | 5.74% (inactive) |
| O=C(N/N=C/c1ccc(OC(=O)c2ccccc2Cl)cc1)c1ccc(O)cc1 | 6.45% (inactive) |
| Cn1c(=S)sc2ccc3ccccc3c21 | 6.66% (inactive) |
| COc1cccc(-c2cnc3c(NC(C)=O)cc(-c4cc(F)ccc4OC)cn23)c1 | 3.13% (inactive) |
| O=C(NCCc1c[nH]c2ccc(Cl)cc12)c1ccc([N+](=O)[O-])cc1 | 15.2% (inactive) |
| CCN1CCC2(CC1)N=C(c1ccc(F)cc1)C(=S)N2C(=O)c1ccc(C)cc1 | 52% (active) |
| COc1ccc(Cl)cc1-n1c(C)cc(C(=O)OCC(=O)N2CC(=O)Nc3ccccc32)c1C | 3.77% (inactive) |

| SMILES | activation |
| --- | --- |
| COc1cccc(NC(=S)NC(=O)c2c(Cl)c(C)nn2C)c1 | 3.17% (inactive) |
| Cc1ccc(Sc2ccc(NC(=O)c3ccc(F)cc3)cc2C#N)cc1 | 4.2% (inactive) |
| CCOC(=O)c1[nH]c2c(c1-c1ccccc1)C(=O)CC(c1ccc(Cl)cc1)C2 (centres undefined) | 6.76% (inactive) |
| CSc1ccc(/C=N\NC(=O)COc2ccc(Cl)cc2Br)cc1 | 5.52% (inactive) |
| COC(=O)c1sccc1NC(=O)CCC1CCCC1 | 6.23% (inactive) |
| COc1ccc(C(=O)c2oc3ccc(Br)cc3c2NC(C)=O)cc1 | 1.7% (inactive) |
| CCc1ccc(Nc2ncc3c(n2)CC(c2ccco2)CC3=O)cc1 (centres undefined) | 13.5% (inactive) |
| COc1ccc(OCC(=O)Nc2ccc(N3CCC(C)CC3)cc2)cc1 | 2.59% (inactive) |
| COc1ccc2nc(NC(=O)c3ccc(Br)s3)sc2c1 | 8.88% (inactive) |
| O=C(Nc1ccc2oc(-c3ccc4ccccc4c3)nc2c1)c1cccs1 | 5.63% (inactive) |
| O=C(Nc1sc2c(c1-c1nc3ccccc3[nH]1)CCCC2)C1CC1 | 4.53% (inactive) |
| CCOC(=O)c1nn(-c2ccccc2F)c2nc(Nc3ccccc3)cc(=O)n12 | 17.8% (inactive) |
| Cc1ccc([C@H]2C[C@H](O)[C@@H](n3cc(COC(=O)c4ccccc4)nn3)CN2C(=O)C2CCCCC2)cc1 | 5.71% (inactive) |
| Cc1ccc2nc(-c3ccncc3)cc(C(=O)Nc3ccc(OC(F)F)cc3)c2c1 | 8.13% (inactive) |
| COc1ccc(Nc2oc(-c3ccccc3Cl)nc2C#N)cc1 | 6.69% (inactive) |
| COc1ccc(Cn2c(C)c(C)c(C#N)c2NC(=O)Nc2ccc(F)cc2)cc1 | 7.17% (inactive) |
| C=CCn1c(SCC(=O)c2ccc(Br)cc2)nnc1C(C)NC(=O)Cc1ccc(OC)cc1 (centres undefined) | 7.14% (inactive) |
| CC(C)c1ccc2c(c1)c(SC(C)(C)C)c(CC(C)(C)C(=O)O)n2Cc1ccc(Cl)cc1 | 4.65% (inactive) |
| O=C(Cn1cnc2c(nnn2-c2ccccc2)c1=O)N1CCC(Cc2ccccc2)CC1 | 3.51% (inactive) |
| CCC(=O)c1cc2c(cc1NC(=O)c1cccs1)OCCO2 | 3.16% (inactive) |

| SMILES | activation |
| --- | --- |
| CCOC(=O)c1c(-c2ccc(C)cc2C)csc1NC(=O)CSc1nnnn1C | 7.04% (inactive) |
| O=C(CCCCCn1c(=S)[nH]c2cc3c(cc2c1=O)OCO3)N1CCN(c2ccc(F)cc2)CC1 | 3.68% (inactive) |
| Cc1cc(OCc2cc(C(=O)NCc3cc(C(C)C)no3)no2)cc(C)c1Cl | 3.52% (inactive) |
| Cc1ccc(-n2cc3ccc([N+](=O)[O-])cc3n2)cc1 | 7.27% (inactive) |
| NC(N)=Nc1nc(-c2ccccc2)c2cc(Cl)ccc2n1 | 5.11% (inactive) |
| Cc1ccc(-c2csc(SCC(=O)Nc3cc(C)on3)n2)cc1 | 7.19% (inactive) |
| Cc1ccsc1/C=N/Nc1ccc(Cl)nn1 | 5.93% (inactive) |
| CCCCCCCCCCOC(=O)Cn1c(COc2ccc(C)cc2)[n+](C)c2ccccc21 | 22.4% (active) |
| COc1ccc(Cc2nnc(NC(=O)c3ccc(OC)cc3OC)s2)cc1 | 4.47% (inactive) |
| Cc1nn2cc(-c3ccc(Cl)cc3)cnc2c1Br | 2.93% (inactive) |
| Cc1ccc(-n2nc3cc(Cl)c(NC(=O)c4ccco4)cc3n2)cc1 | 0.83% (inactive) |
| CSc1nc2sc3c(c2c(=O)[nH]1)CCc1ccccc1-3 | 7.74% (inactive) |
| CN(C)CCCN(C(=O)c1ccc(S(=O)(=O)N2CCCCCC2)cc1)c1nc2ccc(Br)cc2s1 | 16.5% (inactive) |
| Cc1ccc(S(=O)(=O)NCCC(=O)Nc2ccc(C)c(Cl)c2)cc1C | 10.4% (inactive) |
| CC(=O)Nc1ccc(NC(=O)c2sc3nc4c(c(-c5ccc(C)cc5)c3c2N)CCC4)cc1 | 14.3% (inactive) |
| Cc1cc(/C=C(/C#N)C(=O)Nc2ccc(Cl)cc2)c(C)n1-c1cccnc1 | 4.36% (inactive) |
| CCN1CCN(CCNC(=O)c2ccc(/C=C3/Sc4ccccc4N(Cc4cccc(C)c4)C3=O)cc2)CC1 | 4.15% (inactive) |
| CCn1c(SCC(=O)Nc2cccc(F)c2)nnc1-c1cc2cc(Br)ccc2o1 | 6.83% (inactive) |
| O=C(NC(=S)Nc1cccc2c(O)cccc12)c1cccc(Br)c1 | 8.2% (inactive) |
